High-throughput results from PubChem.
The sample as a whole holds a higher share of hits than the screen did.
UPR CHOP act – apoptotic UPR (CHOP) activation | CHO-CHOP luciferase reporter, luminescence; percent of tunicamycin response over DMSO baseline | activation, % at 10 µM | 330,000 compounds, 0.34% hits | AID 449763;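 active means at 10 µM dose, activation of 40% or more, normalized to positive control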
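Test system: CHO-CHOP cells, stable luciferase reporter of PERK-eIF2a-CHOP signalling | Quantity: 500 CHO-CHOP cells per well | Buffer or medium: F12 plus 10% serum | Compound dosing: 10 µM single point, 0.5% DMSO | Schedule: 6 h compound treatment, 37 °C | Signal: Luciferase luminescence | Control set: Tunicamycin high control, DMSO low control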
Dynein transport – dynein cargo transport inhibition; 3617.4 mouse cells, GR-EGFP nuclear translocation imaging; test concentration mostly 20 µM; stimulated with dexamethasone, 1 µM; active compounds read low; z-score, hits read low; 220,000 compounds, 0.47% hits;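 active means plate z-score of nuclear minus cytoplasmic receptor signal below a set negative limit, without overly bright fluorescence or cell loss, cut at about -3.5 in these data, passing the limit was not always enough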;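 further: z-score of nuclear minus cytoplasmic ring GR-EGFP intensity difference per well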
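Buffer or medium: tet-free, stripped-serum medium; Also added: dexamethasone, 1.0 µM final; Technique: high-content fluorescence imaging after fixation; Times: 48 h induction, 1 h compound, 30 min dex at 37 °C; Read-out: per-cell GR-EGFP intensity, nucleus versus surrounding cytoplasmic ring, well-averaged.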
XBP1 UPR activ – activators of adaptive arm of unfolded protein response (XBP1); CHO-XBP1 luciferase reporter, IRE1-XBP1 UPR activation, luminescence; percent of tunicamycin response, DMSO as zero; activation, % at 20 µM; 330,000 compounds, 0.33% hits; AID 463104;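 active means versus positive control, 20 µM dose yields 30% or more activation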
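Material: CHO-XBP1 cells stably carrying IRE1-XBP1-driven luciferase reporter | Medium: F12 with 10% serum | Compound dosing: 20 µM single concentration, DMSO 1% | Incubation: Overnight seeding at 37 °C, 6 h compound treatment at 37 °C | Detection: Steady-Glo luminescence read | Read-out basis: % activation of reporter signal versus tunicamycin and DMSO controls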
T cruzi repl – blocks replication of Trypanosoma cruzi; T. cruzi beta-gal in NIH3T3, luminescence, 90 h; AID 1885; 300,000 compounds, 1.4% hits; inhibition, % (test concentration not listed);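 active means mean inhibition across valid replicates above about 55%, limit read from the data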;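 further: signal also drops with host cell toxicity which is not excluded here; higher percent means less beta-gal luminescence so fewer parasites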
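Read-out: Parasite load inhibition, % | Test system: Mouse NIH/3T3 fibroblasts infected with β-gal-expressing T. cruzi Tulahuen C4 | Amount: 5,000 cells/well | Medium: DMEM, 2% fetal bovine serum | Signal: GalScreen β-gal luminescence, detergent lysis, 60 min | Timing: 3 h attach, ≥90 h co-culture | Also added: Tulahuen C4 trypomastigotes, 5000/well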
CHOP inhibitor – CHOP inhibition in unfolded protein response. AID 2732. inhibition, % at 10 µM. CHO-K1 CHOP-promoter luciferase, tunicamycin-induced, 15-18 h. 220,000 compounds, 3.8% hits;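 active means compounds that reduced the stress-induced luciferase reporter signal by more than about 70% of percent inhibition, limit read from the data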
Lmaj promast – Leishmania major promastigote growth inhibition; Leishmania major promastigotes, resazurin fluorescence viability; inhibition, % at 10 µM; 200,000 compounds, 9% hits; AID 1063; in the data active means inhibition above about 50%;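 further: promastigotes grown with compound for 44 hours at 28 °C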
Hits are given with their value; 0 = inactive; - = no result shown.

SMILES	UPR CHOP act	Dynein transport	XBP1 UPR activ	T cruzi repl	CHOP inhibitor	Lmaj promast
CCC(C)(C)c1ccc(OCCCC[n+]2ccccc2)c(C(C)(C)CC)c1	0	-3.7	0	58	0	100
Cc1cc(NS(=O)(=O)c2ccc(NC(=O)CCCOc3cccc(C)c3C)cc2)no1	0	-	0	0	-	-
CCc1ccc(NC(=O)N(C2CCCCC2)C(C)c2cccnc2)cc1 (configuration not stated)	0	0	0	0	0	90
NC(=O)CC(NC(=O)Cc1ccc(Br)cc1)c1ccc(N2CCC(Br)CC2)c([N+](=O)[O-])c1 (configuration not stated)	0	0	0	0	87	-
O=C(CNc1cccc2ccccc12)N/N=C/c1ccc[nH]1	0	0	0	0	0	-
O=c1c2c([nH]c3ccccc13)C(=C1CCCC1)CC2	0	0	0	0	0	0
CCCn1c(NC(=O)c2ccc(Cl)c(S(=O)(=O)N3CCCC3)c2)nc2ccccc21	0	0	0	66.1	0	71.6
O=C(COC(=O)/C=C/c1ccccc1)Nc1ccc(Cl)cn1	0	-	0	0	-	-
Cc1nn2c(C(F)(F)F)cc(-c3ccc(Cl)cc3)nc2c1C(=O)N1CCOCC1	0	0	0	-	0	92
c1coc(CN2CCN(C(c3cccs3)c3nnnn3C3CCCC3)CC2)c1 (configuration not stated)	0	0	0	0	0	0
COc1cccc(OC)c1OCCN1CCN(C(c2ccccc2)c2ccccc2)CC1	0	-	0	0	-	-
Cc1cc(OCCCC(=O)N2CCCCC2)cc(C)c1Cl	0	0	0	0	83	0
Clc1ccc(CSc2cc3c(nn2)-c2ccccc2CC3)cc1	0	0	0	-	77	0
COc1ccc(OC)c(/C=N/Nc2nc(C)cc(=O)[nH]2)c1	0	-	0	0	-	-
CN(C)CCC(=O)c1ccc2c(c1)OCO2	0	0	0	0	0	98
COc1cccc(NC(=O)Nc2nnc(-c3ccccc3SCc3ccccc3)s2)c1	0	0	0	-	0	0
O=C(NCC1CCCO1)c1ccc(N2CCCCC2)c([N+](=O)[O-])c1 (configuration not stated)	0	-	0	0	-	-
CC(C)C(c1nnnn1C1CCCCC1)N1CCc2ccccc2C1 (configuration not stated)	0	0	0	0	0	67
CN(CC1CCCN(CCc2cccc(C(F)(F)F)c2)C1)C(=O)c1ccco1 (configuration not stated)	0	-	0	60.4	-	-
COc1ccc(C(=O)/C=C2\Sc3ccccc3N2C)cc1	0	0	0	0	0	0
Cc1ccc2cc3c(NC(=O)C(C)C)nn(C)c3nc2c1	0	0	0	0	78	0
NNc1nc2ccc(Cl)cc2s1	0	0	0	0	0	0
COc1ccc(CNC(=O)COC(=O)c2ccc(Br)o2)cc1	0	-	0	-	-	-
CCC(=O)c1ccc(N2CCN(C(=O)c3ccc(F)cc3)CC2)c(F)c1	0	0	0	0	0	0
CN(CCOc1ccc(Br)cc1)C(=O)CNC(=O)c1ccc2ccccc2c1	0	-	0	0	-	-
SMILES	UPR CHOP act	Dynein transport	XBP1 UPR activ	T cruzi repl	CHOP inhibitor	Lmaj promast
O=C(Nc1ccn(Cc2c(F)c(F)cc(F)c2F)n1)c1ccc(COc2ccccc2Cl)cc1	0	0	0	63	0	0
Cc1ccc2sc(N(CCCN(C)C)C(=O)c3ccc(Br)s3)nc2c1C	0	0	0	70	0	95
c1ccc(CN(Cc2cccs2)C(c2cccs2)c2nnnn2C2CCCC2)cc1 (configuration not stated)	0	0	0	0	0	89
COc1cccc2sc(NN)nc12	0	0	0	0	0	60.0
O=C(COC(=O)COc1cccc(Br)c1)Nc1ccc(F)cc1F	0	-	0	-	-	-
Cc1ccc(-c2cc(-c3ccccc3)no2)c(O)c1	-	0	-	0	0	0
O=C(NCCOC(=O)c1ccc(Cl)c(S(=O)(=O)N2CCCCC2)c1)c1ccncc1	0	0	0	0	0	51.4
c1ccc(-c2nc(-n3ccnc3)nc(-n3ccnc3)n2)cc1	0	0	0	0	0	0
CN(c1ccccc1)c1nc(N2CCCC2)nc(-n2ccnc2)n1	0	0	0	0	0	95
CCOC(=O)c1c(NC(=O)C(C)NCc2ccco2)sc2c1CCC(C)C2 (configuration not stated)	0	0	0	0	72.7	0
O=[N+]([O-])c1ccc(S(=O)(=O)NCC(c2ccco2)N2CCc3ccccc3C2)cc1 (configuration not stated)	0	-	0	61.0	-	-
CN1/C(=C\C=Nc2ccc3ccccc3c2)C(C)(C)c2ccccc21	0	0	0	-	0	88
CCOc1ccccc1NC(=O)NCCCCc1ccccc1	0	-	0	0	-	-
COc1ccc(Cc2noc(CN3CCCN(C4Cc5ccccc5C4)CC3)n2)cc1OC	0	0	0	60.0	0	0
CCc1cccc(CC)c1-n1c(SCC(=O)N2CCc3ccccc3C2)nnc1-c1cccnc1	0	0	0	0	0	99
COc1ccc(-c2cc(C(F)F)n3ncc(C(=O)N4CCc5ccccc54)c3n2)cc1	0	0	0	0	0	0
CCOC(=O)C1CCN(C2CCN(C(=O)c3oc4c(C)c(C)ccc4c3C)CC2)CC1	0	-	0	0	-	-
CCOC(=O)c1[nH]ncc1CN1CCCC(C(=O)c2cccc(OC(C)C)c2)C1 (configuration not stated)	0	0	0	0	0	0
O=C(OCCc1cc2ccccc2c(=O)o1)c1ccco1	0	-	0	-	-	-
Cc1cc(=O)n2nc(N3CCC(C(=O)NCCc4ccc(Cl)cc4)CC3)sc2n1	0	-	0	0	-	-
Cc1ccc(-c2nnn(CC(=O)N(Cc3ccco3)C(C(=O)NC3CCCC3)c3cccs3)n2)o1 (configuration not stated)	0	0	0	0	0	0
Cc1nc(NCCN2CCOCC2)c2oc3ccccc3c2n1	0	0	0	0	0	0
CCN(CC)c1ccc(/C=N/Nc2nc3ccccc3[nH]2)cc1	-	0	-	0	0	100
CC1=C(C(=O)Nc2ccccc2)C(c2ccncc2)C(C#N)=C(SCC(=O)NC(C)C)N1 (configuration not stated)	0	0	0	0	0	89.0
Cc1c2c(n3c(nc4ccccc43)c1C#N)N(c1ccccc1)CC2	-	0	-	-	0	53
CN(c1ccc(OCC(=O)Nc2nc3ccccc3s2)cc1)S(=O)(=O)c1ccccc1	0	0	0	0	0	0
